# Laboratory results: ChEMBL document CHEMBL3244074, “2-Indanpropionic acids: structural leads for prostaglandin F2alpha antagonist development” (J Med Chem, 1979)
# The source made the active and inactive calls. No cut-off for these calls is given here.
# Tests used:
# Type in all cases: tissue-based
# [1] = target: Prostaglandin F2-alpha receptor (Mus musculus) (UniProt P43117); experiment: Antagonist activity at prostaglandin F2-alpha receptor in isolated Albino mouse ileum assessed as inhibition of acetylcholine-induced spasmogenic effect at 10^-4 M preincubated for 3 mins followed by acetylcholine challenge relative to control
# In short: (§1)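 Mouse ileum came from female albinos (20-25 g) killed by cervical dislocation and was held under 200 mg tension in 37 °C baths for isotonic recording, with 30-min equilibration. A control acetylcholine contraction was obtained, then three washes. Compound was in contact for 3 min before acetylcholine challenge and contraction recording. After 5 min there were three washes and the control response was redetermined.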
# [2] = target: Prostaglandin F2-alpha receptor (Mus musculus) (UniProt P43117); experiment: Antagonist activity at prostaglandin F2-alpha receptor in isolated Albino mouse ileum assessed as inhibition of KCl-induced spasmogenic effect at 10^-4 M preincubated for 3 mins followed by KCl challenge relative to control
# In short: (§2)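 Ileum sections were taken from female albino mice (20-25 g) killed by cervical dislocation and mounted in 37 °C baths under 200 mg tension, with isotonic contraction recording after a 30-min equilibration. A control contraction to KCl (54 mM bath) was followed by three washes. Compound was left on the tissue for 3 min, then KCl was re-added and the contraction recorded. After 5 min the tissue was washed three times and the control response repeated.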
# [3] = target: Prostaglandin F2-alpha receptor (Mus musculus) (UniProt P43117); experiment: Antagonist activity at prostaglandin F2-alpha receptor in isolated Albino mouse ileum assessed as inhibition of PGF2alpha-induced spasmogenic effect at 10^-4 M preincubated for 3 mins followed by PGF2alpha challenge relative to control
# In short: (§3)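 This used female albino mouse ileum (20-25 g animals, killed by cervical dislocation), recorded isotonically under 200 mg tension at 37 °C after 30-min equilibration. A control PGF2α contraction was obtained and the bath washed three times. Compound was applied for 3 min before PGF2α challenge, and the contraction was recorded. Washing three times after 5 min was followed by a repeat PGF2α control response.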
# [4] = target: Prostaglandin F2-alpha receptor (Mus musculus) (UniProt P43117); experiment: Antagonist activity at prostaglandin F2-alpha receptor in isolated Albino mouse ileum assessed as inhibition of acetylcholine-induced spasmogenic effect at; in short: as §1
# [5] = target: Prostaglandin F2-alpha receptor (Mus musculus) (UniProt P43117); experiment: Antagonist activity at prostaglandin F2-alpha receptor in isolated Albino mouse ileum assessed as inhibition of KCl-induced spasmogenic effect at; in short: as §2
# [6] = target: Prostaglandin F2-alpha receptor (Mus musculus) (UniProt P43117); experiment: Antagonist activity at prostaglandin F2-alpha receptor in isolated Albino mouse ileum assessed as inhibition of PGF2alpha-induced spasmogenic effect at; in short: as §3
# [7] = target: Prostaglandin F2-alpha receptor (Mus musculus) (UniProt P43117); experiment: Antagonist activity at prostaglandin F2-alpha receptor in isolated Albino mouse ileum assessed as inhibition of PGF2alpha-induced spasmogenic effect preincubated for 3 mins followed by PGF2alpha challenge followed by compound washout; in short: as §3
# [8] = target: Prostaglandin F2-alpha receptor (Mus musculus) (UniProt P43117); experiment: Antagonist activity at prostaglandin F2-alpha receptor in isolated Albino mouse ileum assessed as inhibition of acetylcholine-induced spasmogenic effect preincubated for 3 mins followed by acetylcholine challenge followed by compound washout; in short: as §1
# [9] = target: Prostaglandin F2-alpha receptor (Mus musculus) (UniProt P43117); experiment: Antagonist activity at prostaglandin F2-alpha receptor in isolated Albino mouse ileum assessed as inhibition of KCl-induced spasmogenic effect preincubated for 3 mins followed by KCl challenge followed by compound washout; in short: as §2
# [10] = target: Prostaglandin F2-alpha receptor (Mus musculus) (UniProt P43117); experiment: Antagonist activity at prostaglandin F2-alpha receptor in isolated Albino mouse ileum assessed as inhibition of acetylcholine-induced spasmogenic effect at 10^-3 M preincubated for 3 mins followed by acetylcholine challenge relative to control; in short: as §1
# [11] = target: Prostaglandin F2-alpha receptor (Mus musculus) (UniProt P43117); experiment: Antagonist activity at prostaglandin F2-alpha receptor in isolated Albino mouse ileum assessed as inhibition of KCl-induced spasmogenic effect at 10^-3 M preincubated for 3 mins followed by KCl challenge relative to control; in short: as §2
# [12] = target: Prostaglandin F2-alpha receptor (Mus musculus) (UniProt P43117); experiment: Antagonist activity at prostaglandin F2-alpha receptor in isolated Albino mouse ileum assessed as inhibition of PGF2alpha-induced spasmogenic effect at 10^-3 M preincubated for 3 mins followed by PGF2alpha challenge relative to control; in short: as §3
# [13] = target: Prostaglandin F2-alpha receptor (Mus musculus) (UniProt P43117); experiment: Antagonist activity at prostaglandin F2-alpha receptor in isolated Albino mouse ileum assessed as inhibition of PGF2alpha-induced spasmogenic effect at 5X10'-5 M preincubated for 3 mins followed by PGF2alpha challenge relative to control; in short: as §3
# [14] = target: Prostaglandin F2-alpha receptor (Mus musculus) (UniProt P43117); experiment: Antagonist activity at prostaglandin F2-alpha receptor in isolated Albino mouse ileum assessed as inhibition of KCl-induced spasmogenic effect at 5X10'-5 M preincubated for 3 mins followed by KCl challenge relative to control; in short: as §2
# [15] = target: Prostaglandin F2-alpha receptor (Mus musculus) (UniProt P43117); experiment: Antagonist activity at prostaglandin F2-alpha receptor in isolated Albino mouse ileum assessed as inhibition of acetylcholine-induced spasmogenic effect at 5X10'-5 M preincubated for 3 mins followed by acetylcholine challenge relative to control; in short: as §1
# [16] = target: Prostaglandin F2-alpha receptor (Mus musculus) (UniProt P43117); experiment: Antagonist activity at prostaglandin F2-alpha receptor in isolated Albino mouse ileum assessed as inhibition of PGF2alpha-induced spasmogenic effect at 3X10'-5 M preincubated for 3 mins followed by PGF2alpha challenge relative to control; in short: as §3
# [17] = target: Prostaglandin F2-alpha receptor (Mus musculus) (UniProt P43117); experiment: Antagonist activity at prostaglandin F2-alpha receptor in isolated Albino mouse ileum assessed as inhibition of acetylcholine-induced spasmogenic effect at 3X10'-5 M preincubated for 3 mins followed by acetylcholine challenge relative to control; in short: as §1
# [18] = target: Prostaglandin F2-alpha receptor (Mus musculus) (UniProt P43117); experiment: Antagonist activity at prostaglandin F2-alpha receptor in isolated Albino mouse ileum assessed as inhibition of KCl-induced spasmogenic effect at 3X10'-5 M preincubated for 3 mins followed by KCl challenge relative to control; in short: as §2
# Chain of Prostaglandin F2-alpha receptor (Mus musculus) (P43117 whole entry): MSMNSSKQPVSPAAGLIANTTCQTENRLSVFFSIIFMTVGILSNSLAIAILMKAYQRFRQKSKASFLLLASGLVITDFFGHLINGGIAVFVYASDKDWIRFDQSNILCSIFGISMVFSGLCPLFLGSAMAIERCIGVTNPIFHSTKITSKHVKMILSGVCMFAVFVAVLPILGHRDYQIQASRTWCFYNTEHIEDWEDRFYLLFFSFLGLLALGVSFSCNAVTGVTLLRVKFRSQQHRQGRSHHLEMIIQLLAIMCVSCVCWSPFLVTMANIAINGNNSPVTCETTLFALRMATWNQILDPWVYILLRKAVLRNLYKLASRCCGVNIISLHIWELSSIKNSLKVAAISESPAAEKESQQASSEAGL
inhibition [1],inhibition [2],inhibition [3],inhibition [4],inhibition [5],inhibition [6],inhibition [7],inhibition [8],inhibition [9],inhibition [10],inhibition [11],inhibition [12],inhibition [13],inhibition [14],inhibition [15],inhibition [16],inhibition [17],inhibition [18],SMILES
inactive,inactive,20%,inactive,inactive,inactive,inactive,inactive,inactive,Active,Active,Active,–,–,–,–,–,–,CCCC1(CCC(=O)O)Cc2cc3c(cc2C1=O)OCO3 (centres undefined)
inactive,inactive,20%,inactive,inactive,inactive,inactive,inactive,inactive,Active,Active,Active,–,–,–,–,–,–,CCCC1(CCC(=O)O)Cc2ccc(OC)cc2C1=O (centres undefined)
70%,70%,Active,Active,Active,Active,inactive,inactive,inactive,Active,Active,Active,90%,50%,35%,80%,< 20%,40%,CCCC1(CCC(=O)O)Cc2cc(OCc3ccccc3)c(OCc3ccccc3)cc2C1=O (centres undefined)
inactive,inactive,20%,inactive,inactive,inactive,inactive,inactive,inactive,Active,Active,Active,–,–,–,–,–,–,CCCC1(CCC(=O)O)Cc2cc3c(cc2C1)OCO3
